The values that follow come from ChEMBL document CHEMBL3763097, “Synthesis and biological evaluation of 5,10-dihydro-11H-dibenzo[b,e][1,4]diazepin-11-one structural derivatives as anti-cancer and apoptosis inducing agents” (Eur J Med Chem, 2016).

In test [1] the test system is A549. Description: Cell cycle arrest in human A549 cells assessed as accumulation at S phase at 1 uM after 24 to 48 hrs by propidium iodide staining based flow cytometry (reference value: 18.3%). Type of test: functional. The method, boiled down: (§1)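 Cells were seeded at 1×10^6 per well and treated 24 h later with 0.5, 1 or 2 µM compound; DMSO-treated cells served as control. Methods give harvest at 48 h (floating plus trypsinised cells); the figure legend says 24 h. Cells were fixed in 70% ethanol for 30 min at 4 °C and stained with PI, Triton X-100 and RNase A for 15 min in the dark. 10000 events were counted by flow cytometry.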
(In flow cytometry, cells or beads pass a laser one at a time.)

For test [2], the system named is MDA-MB-231. Description: Disruption of mitochondrial membrane potential in human MDA-MB-231 cells at 0.5 to 2 uM after 48 hrs by Rhodamine-123 staining based spectrofluorometry. In kind it is functional. The essentials:
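Cells were seeded at 5×10^5 cells/mL overnight and treated with 0.5, 1 and 2 µM compound; the methods say 24 h and the results text says 48 h. Trypsinised cells were washed and stained with rhodamine-123 (2 µM in PBS) for 30 min at room temperature in the dark, washed and read by spectrofluorometer. Data are mean ± SD of three independent experiments.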

The test system of test [3] is MDA-MB-231. Description: Induction of apoptosis in human MDA-MB-231 cells assessed as late apoptotic cells at 0.5 uM after 24 hrs by Annexin V-FITC/PI dual staining based flow cytometry (reference value: 6.2%). In kind it is functional.
The subject of test [4] is A549. Kind of test: Induction of apoptosis in human A549 cells assessed as viable cells at 2 uM after 24 hrs by Annexin V-FITC/PI dual staining based flow cytometry (reference value: 85%). Type of test: functional. As to conditions: A549, 24 h, read-out: Activity.
For test [5], the system named is MDA-MB-231. Kind of test: Induction of apoptosis in human MDA-MB-231 cells assessed as viable cells at 2 uM after 24 hrs by Annexin V-FITC/PI dual staining based flow cytometry (reference value: 91%). In kind it is functional. As to conditions: MDA-MB-231, 24 h, read-out: Activity.
For test [6], the system named is MDA-MB-231. Kind of test: Induction of apoptosis in human MDA-MB-231 cells assessed as necrotic cells at 1 uM after 24 hrs by Annexin V-FITC/PI dual staining based flow cytometry (reference value: 1.9%). In kind it is functional.
Test [7] relates to A549. Description: Cell cycle arrest in human A549 cells assessed as accumulation at G0/G1 phase at 0.5 uM after 24 to 48 hrs by propidium iodide staining based flow cytometry (reference value: 49.1%). In kind it is functional. The essentials:
as §1

In a further test the test system is MDA-MB-231 (human). Description: Induction of apoptosis in human MDA-MB-231 cells assessed as late apoptotic cells at 2 uM after 24 hrs by Annexin V-FITC/PI dual staining based flow cytometry (reference value: 4.5%).
Test [8] concerns MDA-MB-231. Kind of test: Induction of apoptosis in human MDA-MB-231 cells assessed as necrotic cells at 0.5 uM after 24 hrs by Annexin V-FITC/PI dual staining based flow cytometry (reference value: 1.9%). In kind it is functional.

The structures appear in SMILES notation.

Regarding `O=C1c2ccccc2Nc2ccccc2N1Cc1cn(Cc2ccccc2)nn1`, the Activity is on record as 15.3% in the test on A549 [1]; 20% in the test on MDA-MB-231 [2]; 10.1% in the test on MDA-MB-231 [3]; 1.4% in the test with MDA-MB-231 [6]; 42.8% with A549 [7]; 17% in the test with MDA-MB-231 (human). Also, the Activity in the test with MDA-MB-231 [8] was 2.5%. For the same compound, the viability at 2 µM in the test on A549 [4] is 63.8%; in the test with MDA-MB-231 [5], 62%.
